Where “and” joins values, the source holds several entries; their conditions need not be identical. Equal values may be shown once.
What was measured:
[1] = Range is evaluated. (Highest IC50/Lowest IC50); format: functional
[2] = system: HX62 cell line; assay: Compound was tested for in vitro growth inhibition of Ovarian carcinoma cell line panel HX62; format: functional, cell-based, Homo sapiens
Summary of the method: (§1)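 Ovarian lines grown as monolayers in DMEM with 10% FBS, insulin, hydrocortisone and L-glutamine under 6% CO2. Cells were seeded at 3–5 × 10³/well and left to attach overnight. Compounds were freshly dissolved in DMA or water and applied for 96 h in quadruplicate wells. Growth was measured by SRB and reported as IC50.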

[3] = system: HT-29; assay: Compound was tested for in vitro growth inhibition of primary panel tumor cell line HT-29/219; format: functional, cell-based, Homo sapiens
Summary of the method: (§2)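 Primary-panel lines kept in L15, RPMI 1640 plus pyruvate, or MEM, each with 10% FBS. Cells were seeded at 5×10^4–10^5 cells/mL, preincubated 24 h, then exposed 4 h to 0–200 μg/mL from a 2 mg/mL stock in 10% DMA/PBS. After washout and 72 h further growth, cells were read by SRB. IC50 was the concentration giving 50% survival versus untreated controls.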

[4] = system: A2780; assay: Compound was tested for in vitro growth inhibition of Ovarian carcinoma cell line panel A2780-R; format: functional, cell-based, Homo sapiens; summary of the method: as §1
[5] = system: SW 1116; assay: Compound was tested for in vitro growth inhibition of primary panel tumor cell line SW1116; format: functional, cell-based, Homo sapiens; summary of the method: as §2
[6] = system: SK-OV-3; assay: Compound was tested for in vitro growth inhibition of primary panel tumor cell lines SK-OV-3; format: functional, cell-based, Homo sapiens; summary of the method: as §2
[7] = Solubility at 25 degrees Celsius in water; format: physicochemical; details: buffer
Summary of the method: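 5–10 mg sample was tumbled in 5.0 mL water at 25 °C for 24 h and filtered. The solution was diluted as needed and gold was quantified with 1 ppm indium as internal standard.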

[8] = system: CH1; assay: Compound was tested for in vitro growth inhibition of Ovarian carcinoma cell line panel CH1-R; format: functional, cell-based; summary of the method: as §1
[9] = system: CH1; assay: Compound was tested for in vitro growth inhibition of Ovarian carcinoma cell line panel CH1; format: functional, cell-based; summary of the method: as §1
[10] = system: A2780; assay: Compound was tested for in vitro growth inhibition of Ovarian carcinoma cell line panel A2780; format: functional, cell-based, Homo sapiens; summary of the method: as §1
[11] = system: HT-1376; assay: Compound was tested for in vitro growth inhibition of primary panel tumor cell line HT1376; format: functional, cell-based, Homo sapiens; summary of the method: as §2
[12] = Solubility at 25 degrees Celsius in 1-Octanol; format: physicochemical
Summary of the method: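 A sample was tumbled in 1-octanol at 25 °C for 24 h and filtered. An aliquot was evaporated and the residue taken up in dilute aqua regia. Gold content was determined as for the aqueous samples, with indium as internal standard.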

[13] = system: SW-620; assay: Compound was tested for in vitro growth inhibition of primary panel tumor cell line SW620; format: functional, cell-based, Homo sapiens; summary of the method: as §2
[14] = system: ZR-75-1; assay: Compound was tested for in vitro growth inhibition of primary panel tumor cell line ZR-75-1; format: functional, cell-based, Homo sapiens; summary of the method: as §2
[15] = system: SK-OV-3; assay: Compound was tested for in vitro growth inhibition of Ovarian carcinoma cell line panel SK-OV-3; format: functional, cell-based, Homo sapiens; summary of the method: as §1
[16] = system: SK-OV-3; assay: Compound was tested for in vitro growth inhibition of primary panel tumor cell line SK-OV-3; format: functional, cell-based, Homo sapiens; summary of the method: as §2
[17] = system: ZR-75-1; assay: Compound was tested for in vitro growth inhibition of primary panel tumor cell linZR-75-1; format: functional, cell-based, Homo sapiens; summary of the method: as §2
[18] = system: SW-620; assay: Compound was tested for in vitro growth inhibition of primary panel tumor cell lines SW620; format: functional, cell-based, Homo sapiens; summary of the method: as §2
[19] = system: Mus musculus; assay: Compound was evaluated for antitumor activity (RTV) in HT1376 carcinoma Xenograft, at a dosage 4.5 mg/kg on day 28; format: functional, organism-based; set-up: dose 4.5 mg/kg
Summary of the method: (§3)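 HT1376 tumor fragments implanted subcutaneously in nude mice flanks; mice with established palpable tumors randomized into groups of 6 (controls 10). Compounds given intraperitoneally as suspensions in 0.5% carboxymethylcellulose in 0.9% saline, on days 0, 7, 14 and 21. Tumor dimensions on days 0, 7, 14, 21, 28. RTV = 100(mean tumor volume at assessment)/(mean start volume).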

[20] = system: Mus musculus; assay: Compound was evaluated for antitumor activity (RTV) in HT1376 carcinoma Xenograft, at a dosage 4.5 mg/kg on day 7; format: functional, organism-based; set-up: dose 4.5 mg/kg; summary of the method: as §3
[21] = system: Mus musculus; assay: Compound was evaluated for antitumor activity (T/C) in HT1376 carcinoma Xenograft, at a dosage 4.5 mg/kg on day 28; format: functional, organism-based; set-up: dose 4.5 mg/kg
Summary of the method: (§4)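 Nude mice carrying subcutaneous flank HT1376 fragments; treatment began once tumors were established and palpable, randomized into groups of 6 treated and 10 control mice. Dosing was ip as a suspension in 0.5% carboxymethylcellulose in 0.9% saline on days 0, 7, 14 and 21, at the MTD and two 2-fold dilutions. Tumors were measured on days 0-28. RTV = 100(mean volume at assessment)/(mean start volume); T/C = treated RTV/control RTV.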

[22] = system: Mus musculus; assay: Compound was evaluated for antitumor activity (T/C) in HT1376 carcinoma Xenograft, at a dosage 4.5 mg/kg on day 13; format: functional, organism-based; set-up: dose 4.5 mg/kg; summary of the method: as §4
[23] = system: Mus musculus; assay: Compound was evaluated for antitumor activity (RTV) in HT1376 carcinoma Xenograft, at a dosage 4.5 mg/kgon day 13; format: functional, organism-based; set-up: dose 4.5 mg/kg
[24] = system: Mus musculus; assay: Compound was evaluated for antitumor activity (RTV) in HT1376 carcinoma Xenograft, at a dosage 4.5 mg/kg on day 21; format: functional, organism-based; set-up: dose 4.5 mg/kg; summary of the method: as §3
[25] = system: Mus musculus; assay: Compound was evaluated for antitumor activity (T/C) in HT1376 carcinoma Xenograft, at a dosage 4.5 mg/kg on day 7; format: functional, organism-based; set-up: dose 4.5 mg/kg; summary of the method: as §4
[26] = system: Mus musculus; assay: Compound was evaluated for antitumor activity (T/C) in HT1376 carcinoma Xenograft, at a dosage 4.5 mg/kg on day 21; format: functional, organism-based; set-up: dose 4.5 mg/kg; summary of the method: as §4

Bis(thiocyanato)[2-(dimethylamino)methyl]phenyl-C,N]gold-(III) [listing 1 of 2 here]
Range [1]: 7.6 and 19.5

Oxalato[2-(dimethylamino)methyl]phenyl-C,N]gold-(III) Hemihydrate
IC50 [2]: 30 µM
IC50 [3]: 19 µM
IC50 [4]: 35 µM
IC50 [5]: 215 µM
IC50 [6]: 10 µM
Solubility [7]: 0.43 mM
IC50 [8]: 13 µM
IC50 [9]: 11 µM
IC50 [10]: 3700 nM
IC50 [11]: 10 µM
Solubility [12]: 0.17 mM
IC50 [13]: 205 µM
IC50 [14]: 41 µM
IC50 [15]: 42 µM

Bis(thiocyanato)[2-(dimethylamino)methyl]phenyl-C,N]gold-(III) [listing 2 of 2 here]
IC50 [2]: 31 µM
IC50 [3]: 25 µM
IC50 [4]: 26 µM
IC50 [5]: 47 µM
Solubility [7]: 0.13 mM
IC50 [8]: 11 µM
IC50 [9]: 10 µM
IC50 [10]: 2000 nM
IC50 [11]: 6.7 µM
IC50 [16]: 20 µM
Solubility [12]: 0.78 mM
IC50 [13]: 51 µM
IC50 [14]: 34 µM
IC50 [15]: 39 µM

CISPLATIN [listing 1 of 2 here]
IC50 [2]: 18 µM
IC50 [17]: 27 µM
IC50 [3]: 17 µM
IC50 [4]: 10 µM
IC50 [5]: 163 µM
IC50 [8]: 0.56 µM
IC50 [9]: 0.12 µM
IC50 [10]: 1200 nM
IC50 [18]: 167 µM
IC50 [11]: 23 µM
IC50 [16]: 23 µM
IC50 [15]: 5.2 µM

CISPLATIN [listing 2 of 2 here]
RTV [19]: 1050
RTV [20]: 245
T/C [21]: 0.73
T/C [22]: 0.72
RTV [23]: 364
RTV [24]: 544
T/C [25]: 0.88
T/C [26]: 0.61
